Assay results taken from paper PMC7049346 (Haematologica, 2019).

Columns and labels:
K562 cells [1] = settings: cited from earlier work
mice = test: Classical fear conditioning model of learning and memory; format: in vivo; settings: similar dose of both PDE9i
K562 cells [2] = test: Cytotoxicity in K562 cells; format: cell-based, human; settings: end of 72-h culture
Method in brief: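 Actively growing K562 cells were cultured for 72 h with increasing concentrations of the test compound. Terminal viability was scored by automated cell counting or trypan-blue exclusion, or by an ATP-based luminescence assay. Apoptosis was checked by Annexin V flow cytometry.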

HbSS-Townes mice [3] = test: Townes SCD model, 30 days daily oral dosing; format: in vivo; settings: for percentage of sickled RBC: vehicle 56%
K562 cells [4] = test: cGMP induction in K562 cells; format: cell-based, human; settings: 6 h
Method in brief: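 Actively growing K562 cells were treated for 6 h with increasing concentrations of the test compound or hydroxyurea. cGMP was measured by non-radioactive enzyme immunoassay using the acetylation protocol, and protein by BCA assay. Data are means±Standard Errors.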

HbSS-Townes mice [5] = test: HbSS-Townes vaso-occlusive crisis model; format: in vivo; settings: HU 100 mg/kg/day for ten days, P<0.05
[6] = tested on: erythroid cells from CD34+ progenitors of SCD patients; test: HbF induction in SCD patient-derived erythroblasts; format: cell-based, human; settings: 30 μM HU
Method in brief: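 CD34⁺ progenitors came from the blood or bone marrow of nine SCD donors. Cells grew seven days with 15% BIT 9500, 2 mM L-glutamine, IL-3 (10 ng/mL), IL-6 and SCF (100 ng/mL). CD36⁺ cells were then isolated and grown five days with SCF, IL-3 and EPO (2 UI/mL) plus DMSO, 30 μM hydroxyurea or 10 μM test compound. HbF⁺ cells (%) and HbF MFI were read by PE-anti-HbF FACS, gated LiveDead⁻/GPA⁺/Band3⁺.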

K562 cells [7] = test: HbF induction in K562 cells; format: cell-based, human; settings: 72 h
[8] = HU 100 mg/kg, 30 days, not significant

C[C@H](Cc1nc2c(cnn2-c2ccccc2Cl)c(=O)[nH]1)C(F)(F)F [BAY73-6691]
HbF mRNA expression (K562 cells [1]): increased HbF mRNA expression

Nc1nc(-c2nn(Cc3ccccc3F)c3ncccc23)ncc1C1CC1 [BAY 41-2271]
HbF mRNA expression (K562 cells [1]): increased HbF mRNA expression

C[C@@H]1CN(Cc2ncccn2)C[C@H]1c1nc2c(cnn2C2CCOCC2)c(=O)[nH]1 [PF-04447943, 6-[(3S,4S)-4-methyl-1-(pyrimidin-2-ylmethyl)pyrrolidin-3-yl]-1-(tetrahydro-2H-pyran-4-yl)-1,5-dihydro-4H-pyrazolo[3,4-d]pyrimidin-4-one, reference compound]
conditioned fear responses (mice): significantly increased conditioned fear responses

NC(=O)NO [HU, Hydroxyurea]
Cytotoxicity (cell counts) (K562 cells [2]): induction was accompanied by cytotoxicity | percentage of sickled RBC (HbSS-Townes mice [3]; HU 25 mg/kg/day, 30 days): 52% | percent F-cells (HbSS-Townes mice [3]; HU 25 mg/mL/day (so in the source), 30 days, vehicle 8.4%, not significant): 13% | percentage of sickled RBC (HbSS-Townes mice [3]; HU 50 mg/kg/day, 30 days): 49% | percent F-cells (HbSS-Townes mice [3]; HU 50 mg/mL/day (so in the source), 30 days, vehicle 8.4%, not significant): 18% | WBC lower than vehicle (HbSS-Townes mice [3]; HU 100 mg/kg, 30 days): 21% | reduction of MPO levels (HbSS-Townes mice [3]; HU 100 mg/kg, 30 days): 2.1 fold | reduction of lung arginase (compared with IMR-687) (HbSS-Townes mice [3]; HU 100 mg/kg, 30 days): less pronounced | reduction of plasma free Hb levels (HbSS-Townes mice [3]; HU 100 mg/kg, 30 days): approximately 55% | lung MPO levels (HbSS-Townes mice [3]; HU 100 mg/kg, 30 days, HbSS-Townes vehicle 3.1 mU/L, P<0.0001): 1.5 mU/L | plasma bilirubin (HbSS-Townes mice [3]; HU 100 mg/kg, 30 days, P<0.01): 5 mg/dL | changes in reticulocyte counts, RBC, hematocrit and Hb (compared with IMR-687) (HbSS-Townes mice [3]; HU 100 mg/kg, 30 days, changes in Hb not significant): produced smaller changes | LDH levels (HbSS-Townes mice [3]; [8]): 121 AU | plasma nitrite levels (HbSS-Townes mice [3]; [8]): 1.23 mg/mL | WBC count (HbSS-Townes mice [3]; HU 100 mg/kg, 30 days, vehicle 38.2×10^9/L): 3.04e+10 L⁻¹ | Mortality (HbSS-Townes mice [3]; HU 100 mg/kg/day): resulted in mortality in mice | percent F cells (HbSS-Townes mice [3]; HU 100 mg/kg/day, 30 days, vehicle 8.4%): 29.3% | percent sickled RBC (HbSS-Townes mice [3]; HU 100 mg/kg/day, 30 days, vehicle 56.3%): 28.8% | changes in reticulocyte counts, RBC, hematocrit and Hb (HbSS-Townes mice [3]; HU 25 and 50 mg/kg, 30 days): only the change in reticulocyte counts was significant | reduction of markers of hemolysis (bilirubin, LDH) (HbSS-Townes mice [3]; HU 25 and 50 mg/kg, 30 days): did not produce a significant reduction | lung MPO levels (HbSS-Townes mice [3]; lower doses of HU, 30 days): reduced MPO levels in the lungs | cGMP induction (K562 cells [4]): increases cGMP in a dose-dependent manner | microvascular stasis (HbSS-Townes mice [5]; 1 h in normoxia, vehicle 33%): 13% | microvascular stasis (HbSS-Townes mice [5]; 4 h in normoxia, vehicle 16%): 8% | percentage of F-cells (HbF positive) ([6]; five days, DMSO control 13.3%, n=7, P<0.01): 22.2% | intensity of HbF staining (MFI) ([6]; five days, control 6073±1217, n=7, P=0.041): 9744±2805 | Cytotoxicity in patient-derived cultures ([6]; 9 cultures): cytotoxicity induced by HU in 2 cultures | HbF induction (ELISA) (K562 cells [7]): induced HbF in a dose-dependent manner
